# Assay results reported in ChEMBL document CHEMBL1137311, “Peptide inhibitors of West Nile NS3 protease: SAR study of tetrapeptide aldehyde inhibitors” (J Med Chem, 2006).
# Non-standard residues stand in square brackets, D forms with d. Residues, ends and D or L forms follow the SMILES beside them. *: point of attachment. NMeR = CN[C@@H](CCCNC(=N)N)C(=O)O; NMeK = CN[C@@H](CCCCN)C(=O)O; NMeNle = CCCC[C@H](NC)C(=O)O; Phg = N[C@H](C(=O)O)c1ccccc1; dNle = CCCC[C@@H](N)C(=O)O; Nle = CCCC[C@H](N)C(=O)O; Bz = O=C(c1ccccc1)*
# Experiment: Inhibition of West Nile virus NS3 protease
# In short: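 Enzyme: WNV CF40-gly-NS3pro187 conjugate at 50 nM, preincubated with a range of inhibitor concentrations for 30 min at 37 °C. Buffer: 50 mM Tris pH 8.5 with 1 mM CHAPS. Reaction started with 20 µM Bz-nKRR-AMC. Fluorescence (ex 385/em 465 nm) followed continuously. IC50 from nonlinear fit of initial velocities, each point in duplicate within a single experiment.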
row,IC50,SMILES
1,10 µM,CCCC[C@H](NC(=O)c1ccccc1)C(=O)N[C@@H](CCCCN)C(=O)N[C@@H](CCCN=C(N)N)C(=O)N[C@H](C=O)Cc1c[nH]c2ccccc12 (Bz-[Nle]KRW-aldehyde)
2,57.7 µM,CCCC[C@H](NC(=O)c1ccccc1)C(=O)N[C@@H](CCCCN)C(=O)N[C@@H](CCCNC(=N)N)C(=O)N[C@H](C=O)CCCCN (Bz-[Nle]KRK-aldehyde)
3,4.1 µM,CCCC[C@H](NC(=O)c1ccccc1)C(=O)N[C@@H](CCCCN)C(=O)N[C@@H](CCCNC(=N)N)C(=O)N[C@H](C=O)CCCNC(=N)N (Bz-[Nle]KRR-aldehyde)
4,2.6 µM,CCCC[C@@H](NC(=O)c1ccccc1)C(=O)N[C@@H](CCCCN)C(=O)N[C@@H](CCCN=C(N)N)C(=O)N[C@H](C=O)CCCN=C(N)N (Bz-[dNle]KRR-aldehyde)
5,14.3 µM,CCCC[C@H](NC(=O)c1ccccc1)C(=O)N1CCC[C@H]1C(=O)N[C@@H](CCCN=C(N)N)C(=O)N[C@H](C=O)CCCN=C(N)N (Bz-[Nle]PRR-aldehyde)
6,43.1 µM,CCCC[C@H](NC(=O)c1ccccc1)C(=O)N[C@@H](CCCCN)C(=O)N[C@@H](CCCNC(=N)N)C(=O)N[C@H](C=O)Cc1cnc[nH]1 (Bz-[Nle]KRH-aldehyde)
7,1.9 µM,CCCC[C@H](NC(=O)c1ccccc1)C(=O)N[C@@H](CCCCN)C(=O)N[C@@H](CCCCN)C(=O)N[C@H](C=O)CCCNC(=N)N (Bz-[Nle]KKR-aldehyde)
8,0.7 µM,C[C@H](NC(=O)c1ccccc1)C(=O)N[C@@H](CCCCN)C(=O)N[C@@H](CCCNC(=N)N)C(=O)N[C@H](C=O)CCCNC(=N)N (Bz-AKRR-aldehyde)
9,108 µM,CCCC[C@H](NC(=O)c1ccccc1)C(=O)N[C@@H](CCCCN)C(=O)N[C@@H](Cc1ccccc1)C(=O)N[C@H](C=O)CCCNC(=N)N (Bz-[Nle]KFR-aldehyde)
10,110 µM,CCCC[C@H](NC(=O)c1ccccc1)C(=O)N[C@@H](CCCCN)C(=O)N[C@@H](CCCNC(=N)N)C(=O)N[C@H](C=O)Cc1ccccc1 (Bz-[Nle]KRF-aldehyde)
11,57.8 µM,CCCC[C@H](NC(=O)c1ccccc1)C(=O)N[C@@H](CCCCN)C(=O)N(C)[C@@H](CCCN=C(N)N)C(=O)N[C@H](C=O)CCCN=C(N)N (Bz-[Nle]K[NMeR]R-aldehyde)
12,3.8 µM,CCCC[C@H](NC(=O)c1ccccc1)C(=O)N[C@@H](C)C(=O)N[C@@H](CCCNC(=N)N)C(=O)N[C@H](C=O)CCCNC(=N)N (Bz-[Nle]ARR-aldehyde)
13,4.2 µM,CCCC[C@H](NC(=O)c1ccccc1)C(=O)N[C@@H](Cc1ccccc1)C(=O)N[C@@H](CCCNC(=N)N)C(=O)N[C@H](C=O)CCCNC(=N)N (Bz-[Nle]FRR-aldehyde)
14,1.2 µM,NCCCC[C@H](NC(=O)[C@H](Cc1ccccc1)NC(=O)c1ccccc1)C(=O)N[C@@H](CCCN=C(N)N)C(=O)N[C@H](C=O)CCCN=C(N)N (Bz-FKRR-aldehyde)
15,4.6 µM,CCCC[C@H](NC(=O)c1ccccc1)C(=O)N[C@@H](CCCCN)C(=O)N[C@@H](CCCN=C(N)N)C(=O)N[C@@H](C)C=O (Bz-[Nle]KRA-aldehyde)
16,73.6 µM,CCCC[C@H](NC(=O)c1ccccc1)C(=O)N(C)[C@@H](CCCCN)C(=O)N[C@@H](CCCN=C(N)N)C(=O)N[C@H](C=O)CCCN=C(N)N (Bz-[Nle][NMeK]RR-aldehyde)
17,262 µM,CCCC[C@H](NC(=O)c1ccccc1)C(=O)N[C@@H](CCCCN)C(=O)N[C@@H](C)C(=O)N[C@H](C=O)CCCN=C(N)N (Bz-[Nle]KAR-aldehyde)
18,9.3 µM,CCCC[C@@H](C(=O)N[C@@H](CCCCN)C(=O)N[C@@H](CCCN=C(N)N)C(=O)N[C@H](C=O)CCCN=C(N)N)N(C)C(=O)c1ccccc1 (Bz-[NMeNle]KRR-aldehyde)
19,14 µM,CCCC[C@H](NC(=O)c1ccccc1)C(=O)N[C@@H](CCCCN)C(=O)N[C@@H](CCCN=C(N)N)C(=O)N[C@@H](C=O)CCCN=C(N)N (Bz-[Nle]KR[dR]-aldehyde)
20,23.8 µM,CCCC[C@H](NC(=O)c1ccccc1)C(=O)N[C@H](CCCCN)C(=O)N[C@@H](CCCN=C(N)N)C(=O)N[C@H](C=O)CCCN=C(N)N (Bz-[Nle][dK]RR-aldehyde)
21,129 µM,CCCC[C@H](NC(=O)c1ccccc1)C(=O)N[C@@H](CCCCN)C(=O)N[C@H](CCCN=C(N)N)C(=O)N[C@H](C=O)CCCN=C(N)N (Bz-[Nle]K[dR]R-aldehyde)
22,90.9 µM,CCCC[C@H](NC(=O)c1ccccc1)C(=O)N[C@@H](CCCCN)C(=O)N[C@@H](CCCNC(=N)N)C(=O)N[C@H](C=O)c1ccccc1 (Bz-[Nle]KR[Phg]-aldehyde)
